According to ChEMBL document CHEMBL1137702, “Identification of hydrolytically stable and selective P2Y(1) receptor agonists” (Eur J Med Chem, 2009):
The source made the active and inactive calls. The rule behind the calls is not given here.

How the values were obtained:
[1] = target: T1, Ectonucleotide pyrophosphatase/phosphodiesterase family member 1 (Homo sapiens) (UniProt P22413); assay: Inhibition of human NPP1 expressed in human 293T cells; assay type: cell-based
T1 sequence (whole entry): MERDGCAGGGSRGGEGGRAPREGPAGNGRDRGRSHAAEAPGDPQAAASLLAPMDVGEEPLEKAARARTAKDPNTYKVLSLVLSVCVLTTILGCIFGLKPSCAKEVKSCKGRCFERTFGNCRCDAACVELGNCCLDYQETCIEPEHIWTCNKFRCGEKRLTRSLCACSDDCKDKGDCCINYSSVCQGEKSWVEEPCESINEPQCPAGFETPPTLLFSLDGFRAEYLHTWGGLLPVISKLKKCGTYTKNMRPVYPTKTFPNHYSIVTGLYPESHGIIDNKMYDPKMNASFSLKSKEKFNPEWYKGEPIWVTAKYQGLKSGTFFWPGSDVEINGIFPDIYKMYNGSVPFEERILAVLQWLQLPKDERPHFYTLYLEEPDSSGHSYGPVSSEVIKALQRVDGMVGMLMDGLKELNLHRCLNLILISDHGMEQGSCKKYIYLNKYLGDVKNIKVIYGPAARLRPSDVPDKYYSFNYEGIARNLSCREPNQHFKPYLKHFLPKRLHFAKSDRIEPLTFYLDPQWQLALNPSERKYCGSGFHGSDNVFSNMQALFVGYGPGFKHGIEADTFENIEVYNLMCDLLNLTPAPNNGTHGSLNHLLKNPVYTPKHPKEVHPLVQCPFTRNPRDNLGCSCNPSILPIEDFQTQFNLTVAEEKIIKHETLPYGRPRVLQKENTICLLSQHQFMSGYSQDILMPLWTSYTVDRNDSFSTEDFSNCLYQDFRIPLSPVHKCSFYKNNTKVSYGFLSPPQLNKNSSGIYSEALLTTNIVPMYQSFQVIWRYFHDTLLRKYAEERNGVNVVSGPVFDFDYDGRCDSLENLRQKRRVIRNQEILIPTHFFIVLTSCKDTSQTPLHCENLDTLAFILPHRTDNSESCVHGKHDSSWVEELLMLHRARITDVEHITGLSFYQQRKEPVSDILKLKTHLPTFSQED

P2Y purinoceptor 4 = P2Y purinoceptor 4 (Homo sapiens, UniProt P51582); assay: Antagonist activity at human P2Y4 receptor expressed in human 1321N1 cells assessed as inhibition of UTP-induced increase in intracellular calcium concentration by dual-excitation spectrofluorimetric analysis; assay type: functional, cell-based
Procedure, shortened: (§1)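 Fura-2-loaded suspensions of stably transfected 1321N1 cells were assayed at 37 °C in HEPES-buffered saline pH 7.4 with 1 mM Ca2+ and Mg2+. […] [Ca2+]i was read by dual-excitation spectrofluorometry.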

[2] = target: T2, Ectonucleotide pyrophosphatase/phosphodiesterase family member 3 (Homo sapiens) (UniProt O14638); assay: Inhibition of human NPP3 expressed in human 293T cells; assay type: cell-based
T2 sequence (whole entry): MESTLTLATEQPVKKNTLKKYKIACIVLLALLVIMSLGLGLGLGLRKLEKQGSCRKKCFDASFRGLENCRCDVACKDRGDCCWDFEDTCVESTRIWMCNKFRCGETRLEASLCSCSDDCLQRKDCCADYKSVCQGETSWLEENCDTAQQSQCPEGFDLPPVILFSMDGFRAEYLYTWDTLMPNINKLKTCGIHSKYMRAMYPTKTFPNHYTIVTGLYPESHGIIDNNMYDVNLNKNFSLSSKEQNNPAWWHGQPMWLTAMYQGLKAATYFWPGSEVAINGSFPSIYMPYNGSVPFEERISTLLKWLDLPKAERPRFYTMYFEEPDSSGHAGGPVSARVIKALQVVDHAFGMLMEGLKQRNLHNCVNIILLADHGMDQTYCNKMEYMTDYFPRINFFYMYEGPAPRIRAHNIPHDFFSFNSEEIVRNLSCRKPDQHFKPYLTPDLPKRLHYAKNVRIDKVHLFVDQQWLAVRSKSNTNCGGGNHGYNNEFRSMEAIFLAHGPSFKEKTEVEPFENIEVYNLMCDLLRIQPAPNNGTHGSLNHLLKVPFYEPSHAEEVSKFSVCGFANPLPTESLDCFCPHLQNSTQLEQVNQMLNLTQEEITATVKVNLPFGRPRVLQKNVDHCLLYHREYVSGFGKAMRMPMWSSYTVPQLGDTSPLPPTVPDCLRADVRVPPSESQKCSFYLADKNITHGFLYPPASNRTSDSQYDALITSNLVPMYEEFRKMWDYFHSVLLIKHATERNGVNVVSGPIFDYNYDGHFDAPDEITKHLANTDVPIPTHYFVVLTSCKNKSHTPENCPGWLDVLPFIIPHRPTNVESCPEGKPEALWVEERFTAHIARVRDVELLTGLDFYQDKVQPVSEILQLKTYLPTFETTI

[3] = target: T3, Ectonucleoside triphosphate diphosphohydrolase 1 (Homo sapiens) (UniProt P49961); assay: Inhibition of human NTPDase 1 expressed in human 293T cells; assay type: cell-based
T3 sequence (whole entry): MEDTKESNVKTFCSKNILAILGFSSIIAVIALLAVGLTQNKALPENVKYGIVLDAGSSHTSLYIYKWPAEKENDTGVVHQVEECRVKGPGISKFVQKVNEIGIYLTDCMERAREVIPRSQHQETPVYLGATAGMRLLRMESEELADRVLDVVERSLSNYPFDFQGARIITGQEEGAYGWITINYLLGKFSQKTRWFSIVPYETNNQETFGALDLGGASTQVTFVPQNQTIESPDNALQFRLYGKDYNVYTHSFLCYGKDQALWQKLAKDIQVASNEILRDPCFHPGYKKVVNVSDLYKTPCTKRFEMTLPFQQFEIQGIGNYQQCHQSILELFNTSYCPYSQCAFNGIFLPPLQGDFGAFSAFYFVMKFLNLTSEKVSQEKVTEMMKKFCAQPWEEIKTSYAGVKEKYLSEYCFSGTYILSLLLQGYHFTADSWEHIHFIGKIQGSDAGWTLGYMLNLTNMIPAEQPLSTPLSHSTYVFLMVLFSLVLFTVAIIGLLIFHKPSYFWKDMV

[4] = target: T3, Ectonucleoside triphosphate diphosphohydrolase 1 (Homo sapiens); assay: Activity of human NTPDase 1 expressed in human 293T cells assessed as drug hydrolysis at 100 uM after 20 mins relative to ATP; assay type: cell-based; design: scale not given: the % may be the effect or the level left
Procedure, shortened: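 Human NTPDase1, 2, 3 or 8 in crude extracts of transfected 293T cells, pre-incubated 3 min at 37 °C in Tris-Ringer buffer pH 7.4. […] Untransfected-cell extract activity subtracted.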

P2Y purinoceptor 2 = P2Y purinoceptor 2 (Homo sapiens, UniProt P41231); assay: Antagonist activity at human P2Y2 receptor expressed in human 1321N1 cells assessed as inhibition of UTP-induced increase in intracellular calcium concentration by dual-excitation spectrofluorimetric analysis; assay type: functional, cell-based; procedure, shortened: as §1
[5] = target: P2Y purinoceptor 6 (Rattus norvegicus) (UniProt Q63371); assay: Agonist activity at rat P2Y6 receptor expressed in human 1321N1 cells assessed as increase in intracellular calcium concentration at 100 uM by dual-excitation spectrofluorimetric analysis; assay type: functional, cell-based
[6] = target: P2Y purinoceptor 1 (Meleagris gallopavo) (UniProt P49652); assay: Antagonist activity at turkey P2Y1 receptor expressed in human 1321N1 cells assessed as inhibition of 2-MeS-ADP-induced increase in intracellular calcium concentration by dual-excitation spectrofluorimetric analysis; assay type: functional, cell-based; procedure, shortened: as §1
Chain of P2Y purinoceptor 1 (Meleagris gallopavo) (P49652 whole entry): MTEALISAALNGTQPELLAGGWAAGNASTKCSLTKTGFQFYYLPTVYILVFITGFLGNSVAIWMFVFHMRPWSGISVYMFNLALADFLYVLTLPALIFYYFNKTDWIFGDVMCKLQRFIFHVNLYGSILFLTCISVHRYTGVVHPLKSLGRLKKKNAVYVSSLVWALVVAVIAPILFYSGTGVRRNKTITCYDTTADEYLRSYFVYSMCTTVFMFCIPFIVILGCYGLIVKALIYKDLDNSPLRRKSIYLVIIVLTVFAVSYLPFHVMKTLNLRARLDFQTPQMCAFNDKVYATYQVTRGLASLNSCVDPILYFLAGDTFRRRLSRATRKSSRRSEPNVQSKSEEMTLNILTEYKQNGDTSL

Chain of P2Y purinoceptor 6 (Rattus norvegicus) (Q63371 whole entry): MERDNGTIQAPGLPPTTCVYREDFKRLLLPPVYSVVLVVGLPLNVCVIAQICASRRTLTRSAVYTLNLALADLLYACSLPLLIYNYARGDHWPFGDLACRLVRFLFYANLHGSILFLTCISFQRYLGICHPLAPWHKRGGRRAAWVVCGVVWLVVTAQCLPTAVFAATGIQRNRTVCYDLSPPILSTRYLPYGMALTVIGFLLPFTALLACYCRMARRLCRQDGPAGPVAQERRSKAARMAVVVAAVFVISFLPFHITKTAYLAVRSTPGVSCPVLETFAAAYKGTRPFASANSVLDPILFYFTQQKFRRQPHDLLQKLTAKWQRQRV
Chain of P2Y purinoceptor 2 (P41231 whole entry): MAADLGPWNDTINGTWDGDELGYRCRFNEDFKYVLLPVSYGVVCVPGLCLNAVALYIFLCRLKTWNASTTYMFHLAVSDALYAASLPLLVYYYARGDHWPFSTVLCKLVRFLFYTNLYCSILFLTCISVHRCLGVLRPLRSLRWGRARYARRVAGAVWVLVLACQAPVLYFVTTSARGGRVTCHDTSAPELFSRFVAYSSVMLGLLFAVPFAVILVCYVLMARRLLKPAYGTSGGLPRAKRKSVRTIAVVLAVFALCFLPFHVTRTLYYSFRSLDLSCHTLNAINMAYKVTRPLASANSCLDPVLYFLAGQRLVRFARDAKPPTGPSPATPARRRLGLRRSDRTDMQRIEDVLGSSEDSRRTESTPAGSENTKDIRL
Chain of P2Y purinoceptor 4 (P51582 whole entry): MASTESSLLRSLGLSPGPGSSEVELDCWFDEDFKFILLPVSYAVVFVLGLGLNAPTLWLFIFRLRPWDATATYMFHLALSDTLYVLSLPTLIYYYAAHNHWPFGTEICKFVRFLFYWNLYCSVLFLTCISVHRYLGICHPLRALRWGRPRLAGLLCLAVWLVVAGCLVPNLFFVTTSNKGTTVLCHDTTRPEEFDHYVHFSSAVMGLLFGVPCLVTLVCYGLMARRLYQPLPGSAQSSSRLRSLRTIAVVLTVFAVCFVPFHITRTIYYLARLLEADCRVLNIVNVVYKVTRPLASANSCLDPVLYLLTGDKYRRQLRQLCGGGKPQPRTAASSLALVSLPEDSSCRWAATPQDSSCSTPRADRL

Activity [1] | Activity (P2Y purinoceptor 4) | Activity [2] | Activity [3] | Activity [4] [%] | Activity (P2Y purinoceptor 2) | Activity [5] | Activity [6] | SMILES
inactive | inactive | inactive | inactive | 1 | inactive |  |  | BP(=O)(OC[C@H]1O[C@@H](n2cnc3c(N)ncnc32)[C@H](O)[C@@H]1O)OP(=O)(O)CP(=O)(O)O (some centres not stated)
inactive | inactive | inactive | inactive | 0 | inactive | Active | inactive | BP(=O)(OC[C@H]1O[C@@H](n2cnc3c(N)ncnc32)[C@H](O)[C@@H]1O)OP(=O)(O)CP(=O)(O)O (single isomer, unassigned; diastereomer B)

More lines, now with the values behind:

SMILES | Activity [1] | Activity (P2Y purinoceptor 4) | Activity [2] | Activity [3] | Activity [4] [%] | Activity (P2Y purinoceptor 2) | Activity [5] | Activity [6]
CSc1nc(N)c2ncn([C@@H]3O[C@H](COP(=O)(O)OP(=O)(O)CP(=O)(O)O)[C@@H](O)[C@H]3O)c2n1 | inactive | inactive | inactive | inactive | 8 | inactive | Active | inactive
BP(=O)(OC[C@H]1O[C@@H](n2cnc3c(N)nc(SC)nc32)[C@H](O)[C@@H]1O)OP(=O)(O)CP(=O)(O)O (single isomer, unassigned; diastereomer A) | inactive | inactive | inactive | inactive | < 1 | inactive |  | inactive
BP(=O)(OC[C@H]1O[C@@H](n2cnc3c(N)nc(SC)nc32)[C@H](O)[C@@H]1O)OP(=O)(O)CP(=O)(O)O (single isomer, unassigned; diastereomer B) | inactive | inactive | inactive | inactive | < 1 | inactive | Active | inactive
